This note sets out measurements from ChEMBL document CHEMBL4706541, “Design and synthesis of 1H-indazole-3-carboxamide derivatives as potent and selective PAK1 inhibitors with anti-tumour migration and invasion activities” (Eur J Med Chem, 2020).

Each structure is given as a SMILES string. pIC50: −log10 of the molar value.

Experiment [1] deals with Tyrosine-protein kinase SYK (Homo sapiens) (UniProt P43405). The experiment can be described thus: Inhibition of SYK (unknown origin) assessed as residual activity at 0.1 uM preincubated for 20 min followed by [gamma33P]ATP addition and measured after 120 mins by Hotspot assay relative to control. The settings on record: time 140.0 min. The method, boiled down:
(§1)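 Radiometric HotSpot kinase assay. Kinase and substrate are combined in 20 mM Hepes pH 7.5, 10 mM MgCl2, 1 mM EGTA, 0.02% Brij35, 0.02 mg/mL BSA, 0.1 mM Na3VO4, 2 mM DTT and 1% DMSO. Compound is added and preincubated 20 min at room temperature. The reaction starts with ATP plus 33P-ATP at 10 µM final and runs 120 min at 25 °C. Filter-binding read-out, given as % activity remaining versus DMSO.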

Experiment [2] concerns MDA-MB-231. The experiment can be described thus: Antiproliferative activity against human MDA-MB-231 cells assessed as growth inhibition at 1 uM after 72 hrs by Cell Titer-Glo assay relative to control. Format: functional. To be noted: read-out: GI. The method, boiled down:
(§2)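 Cells kept at 37 °C in 5% CO2 and plated at 4000 per well. Treated with compound for 72 h. Viability read by CellTiter-Glo luminescence. Each compound run in duplicate, data as means ± SD.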
(In ATP-based viability assays light output follows the ATP content of the culture.)

For experiment [3], the target named is Ephrin type-A receptor 1 (Homo sapiens) (UniProt P21709). The experiment can be described thus: Inhibition of EPHA1 (unknown origin) assessed as residual activity at 0.1 uM preincubated for 20 min followed by [gamma33P]ATP addition and measured after 120 mins by Hotspot assay relative to control. To be noted: time 140.0 min. A digest of the protocol:
as §1

The target of experiment [4] is Receptor-type tyrosine-protein kinase FLT3 (Homo sapiens) (UniProt P36888). The experiment can be described thus: Inhibition of FLT3 (unknown origin) assessed as residual activity at 0.1 uM preincubated for 20 min followed by [gamma33P]ATP addition and measured after 120 mins by Hotspot assay relative to control. To be noted: time 140.0 min. The method, boiled down:
as §1

Experiment [5] concerns the target Serine/threonine-protein kinase PAK 2 (Homo sapiens) (UniProt Q13177). The experiment can be described thus: Inhibtion of recombinant human N-terminal GST/His6-tagged PAK2 (D3 to R524 residues) expressed in sf9 insect cells assessed as residual activity at 0.1 uM using RRRLSFAEPG as substrate preincubated for 20 min followed by [gamma33P]ATP addition and measured after 120 mins by Hotspot assay relative to control. The settings on record: time 140.0 min. A digest of the protocol:
as §1

For experiment [6], the target named is Serine/threonine-protein kinase 24 (Homo sapiens) (UniProt Q9Y6E0). The experiment can be described thus: Inhibition of STK24 (unknown origin) assessed as residual activity at 0.1 uM preincubated for 20 min followed by [gamma33P]ATP addition and measured after 120 mins by Hotspot assay relative to control. To be noted: time 140.0 min. The method, boiled down: as §1
Sequence of Serine/threonine-protein kinase 24 (Homo sapiens) (Q9Y6E0 whole entry, looked up): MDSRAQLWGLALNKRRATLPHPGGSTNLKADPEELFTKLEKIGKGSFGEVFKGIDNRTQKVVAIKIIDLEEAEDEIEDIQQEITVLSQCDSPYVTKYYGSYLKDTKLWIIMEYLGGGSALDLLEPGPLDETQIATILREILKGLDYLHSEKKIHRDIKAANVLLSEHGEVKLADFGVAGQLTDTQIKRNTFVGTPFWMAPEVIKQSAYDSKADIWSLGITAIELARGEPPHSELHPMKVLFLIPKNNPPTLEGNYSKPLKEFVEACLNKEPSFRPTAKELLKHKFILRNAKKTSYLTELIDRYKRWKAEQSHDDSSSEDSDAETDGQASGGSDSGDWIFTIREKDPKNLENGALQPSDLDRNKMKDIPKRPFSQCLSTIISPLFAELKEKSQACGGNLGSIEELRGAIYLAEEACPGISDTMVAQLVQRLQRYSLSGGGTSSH

For experiment [7], the target named is Mitogen-activated protein kinase 8 (Homo sapiens) (UniProt P45983). The experiment can be described thus: Inhibition of JNK1 (unknown origin) assessed as residual activity at 0.1 uM preincubated for 20 min followed by [gamma33P]ATP addition and measured after 120 mins by Hotspot assay relative to control. The settings on record: time 140.0 min. The method, boiled down:
as §1

In experiment [8] the target is RAC-alpha serine/threonine-protein kinase (Homo sapiens) (UniProt P31749). The experiment can be described thus: Inhibition of AKT1 (unknown origin) assessed as residual activity at 0.1 uM preincubated for 20 min followed by [gamma33P]ATP addition and measured after 120 mins by Hotspot assay relative to control. The settings on record: time 140.0 min. The method, boiled down:
as §1

The target in experiment [9] is Tyrosine-protein kinase ABL1 (Homo sapiens) (UniProt P00519). The experiment can be described thus: Inhibition of ABL1 (unknown origin) assessed as residual activity at 0.1 uM preincubated for 20 min followed by [gamma33P]ATP addition and measured after 120 mins by Hotspot assay relative to control. The settings on record: time 140.0 min. A digest of the protocol:
as §1

Experiment [10] addresses LIM domain kinase 1 (Homo sapiens) (UniProt P53667). The experiment can be described thus: Inhibition of LIMK1 (unknown origin) assessed as residual activity at 0.1 uM preincubated for 20 min followed by [gamma33P]ATP addition and measured after 120 mins by Hotspot assay relative to control. The settings on record: time 140.0 min. A digest of the protocol: as §1
In experiment [11] the target is Tyrosine-protein kinase BTK (Homo sapiens) (UniProt Q06187). The experiment can be described thus: Inhibition of BTK (unknown origin) assessed as residual activity at 0.1 uM preincubated for 20 min followed by [gamma33P]ATP addition and measured after 120 mins by Hotspot assay relative to control. To be noted: time 140.0 min. The method, boiled down:
as §1

For experiment [12], the system named is HCT-116. The experiment can be described thus: Antiproliferative activity against human HCT-116 cells assessed as growth inhibition at 1 uM after 72 hrs by Cell Titer-Glo assay relative to control. The experiment is classed as functional. To be noted: read-out: GI. The method, boiled down:
as §2

In experiment [13] the target is CDK6/cyclin D1 (Homo sapiens) (UniProt P24385+Q00534). The experiment can be described thus: Inhibition of CDK6/cyclin Dl (unknown origin) assessed as residual activity at 0.1 uM preincubated for 20 min followed by [gamma33P]ATP addition and measured after 120 mins by Hotspot assay relative to control. Format: protein-complex assay. The settings on record: time 140.0 min. The method, boiled down:
as §1

In experiment [14] the target is Serine/threonine-protein kinase B-raf (Homo sapiens) (UniProt P15056). The experiment can be described thus: Inhibition of BRAF (unknown origin) assessed as residual activity at 0.1 uM preincubated for 20 min followed by [gamma33P]ATP addition and measured after 120 mins by Hotspot assay relative to control. To be noted: time 140.0 min. A digest of the protocol:
as §1

Experiment [15] deals with Serine/threonine-protein kinase PAK 5 (Homo sapiens) (UniProt Q9P286). The experiment can be described thus: Inhibtion of recombinant human PAK5 expressed in baculovirus infected sf9 insect cells assessed as residual activity at 0.1 uM using RRRLSFAEPG as substrate preincubated for 20 min followed by [gamma33P]ATP addition and measured after 120 mins by Hotspot assay relative to control. The settings on record: time 140.0 min. A digest of the protocol:
as §1

For experiment [16], the system named is MDA-MB-231. The experiment can be described thus: Antiinvasive activity against human MDA-MB-231 cells assessed as decrease is number of penetrated cells at 0.25 to 1 uM after 24 hrs by inverted microscopic based Transwell invasion assay relative to control. Format: functional. On the set-up: scale not given: the % may be the effect or the level left. To be noted: dose 0.25-1 µM. The method, boiled down:
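Cells grown to confluence and scratched with a sterile pipette tip, or placed at 1×10^5 cells in serum-free DMEM with 0.1% […] in the upper part of Matrigel-coated Boyden chambers over DMEM with 10% FBS. Compound treatment for 24 h at 37 °C. Read-out is wound distance from images or the count of invaded cells on the lower filter face after fixing and staining. Data given as means ± SD.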

Experiment [17] concerns the target Voltage-gated inwardly rectifying potassium channel KCNH2 (Homo sapiens, UniProt Q12809). The experiment can be described thus: Inhibition of human ERG.
Experiment [18] concerns the target Vascular endothelial growth factor receptor 2 (Homo sapiens) (UniProt P35968). The experiment can be described thus: Inhibition of VEGFR2 (unknown origin) assessed as residual activity at 0.1 uM preincubated for 20 min followed by [gamma33P]ATP addition and measured after 120 mins by Hotspot assay relative to control. The settings on record: time 140.0 min. The method, boiled down: as §1

Experiment [19] deals with Mitogen-activated protein kinase kinase kinase kinase 1 (Homo sapiens) (UniProt Q92918). The experiment can be described thus: Inhibition of MAP4K1 (unknown origin) assessed as residual activity at 0.1 uM preincubated for 20 min followed by [gamma33P]ATP addition and measured after 120 mins by Hotspot assay relative to control. To be noted: time 140.0 min. The method, boiled down:
as §1

Experiment [20] addresses Dual specificity mitogen-activated protein kinase kinase 1 (Homo sapiens) (UniProt Q02750). The experiment can be described thus: Inhibition of MEK1 (unknown origin) assessed as residual activity at 0.1 uM preincubated for 20 min followed by [gamma33P]ATP addition and measured after 120 mins by Hotspot assay relative to control. The settings on record: time 140.0 min. A digest of the protocol:
as §1

In experiment [21] the target is Tyrosine-protein kinase JAK1 (Homo sapiens) (UniProt P23458). The experiment can be described thus: Inhibition of JAK1 (unknown origin) assessed as residual activity at 0.1 uM preincubated for 20 min followed by [gamma33P]ATP addition and measured after 120 mins by Hotspot assay relative to control. The settings on record: time 140.0 min. The method, boiled down: as §1

Sequence of Dual specificity mitogen-activated protein kinase kinase 1 (Homo sapiens) (Q02750 whole entry): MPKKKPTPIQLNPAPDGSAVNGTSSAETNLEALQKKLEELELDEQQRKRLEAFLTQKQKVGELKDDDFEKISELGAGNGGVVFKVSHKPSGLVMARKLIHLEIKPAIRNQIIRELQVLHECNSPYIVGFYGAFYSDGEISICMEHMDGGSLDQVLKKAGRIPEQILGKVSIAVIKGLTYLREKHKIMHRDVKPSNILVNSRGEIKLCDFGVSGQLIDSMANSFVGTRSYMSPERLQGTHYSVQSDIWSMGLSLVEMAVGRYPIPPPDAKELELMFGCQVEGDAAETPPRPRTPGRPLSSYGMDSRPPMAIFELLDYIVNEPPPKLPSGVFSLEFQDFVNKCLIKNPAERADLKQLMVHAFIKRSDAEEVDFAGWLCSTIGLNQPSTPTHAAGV
Sequence of Voltage-gated inwardly rectifying potassium channel KCNH2 (Q12809 whole entry): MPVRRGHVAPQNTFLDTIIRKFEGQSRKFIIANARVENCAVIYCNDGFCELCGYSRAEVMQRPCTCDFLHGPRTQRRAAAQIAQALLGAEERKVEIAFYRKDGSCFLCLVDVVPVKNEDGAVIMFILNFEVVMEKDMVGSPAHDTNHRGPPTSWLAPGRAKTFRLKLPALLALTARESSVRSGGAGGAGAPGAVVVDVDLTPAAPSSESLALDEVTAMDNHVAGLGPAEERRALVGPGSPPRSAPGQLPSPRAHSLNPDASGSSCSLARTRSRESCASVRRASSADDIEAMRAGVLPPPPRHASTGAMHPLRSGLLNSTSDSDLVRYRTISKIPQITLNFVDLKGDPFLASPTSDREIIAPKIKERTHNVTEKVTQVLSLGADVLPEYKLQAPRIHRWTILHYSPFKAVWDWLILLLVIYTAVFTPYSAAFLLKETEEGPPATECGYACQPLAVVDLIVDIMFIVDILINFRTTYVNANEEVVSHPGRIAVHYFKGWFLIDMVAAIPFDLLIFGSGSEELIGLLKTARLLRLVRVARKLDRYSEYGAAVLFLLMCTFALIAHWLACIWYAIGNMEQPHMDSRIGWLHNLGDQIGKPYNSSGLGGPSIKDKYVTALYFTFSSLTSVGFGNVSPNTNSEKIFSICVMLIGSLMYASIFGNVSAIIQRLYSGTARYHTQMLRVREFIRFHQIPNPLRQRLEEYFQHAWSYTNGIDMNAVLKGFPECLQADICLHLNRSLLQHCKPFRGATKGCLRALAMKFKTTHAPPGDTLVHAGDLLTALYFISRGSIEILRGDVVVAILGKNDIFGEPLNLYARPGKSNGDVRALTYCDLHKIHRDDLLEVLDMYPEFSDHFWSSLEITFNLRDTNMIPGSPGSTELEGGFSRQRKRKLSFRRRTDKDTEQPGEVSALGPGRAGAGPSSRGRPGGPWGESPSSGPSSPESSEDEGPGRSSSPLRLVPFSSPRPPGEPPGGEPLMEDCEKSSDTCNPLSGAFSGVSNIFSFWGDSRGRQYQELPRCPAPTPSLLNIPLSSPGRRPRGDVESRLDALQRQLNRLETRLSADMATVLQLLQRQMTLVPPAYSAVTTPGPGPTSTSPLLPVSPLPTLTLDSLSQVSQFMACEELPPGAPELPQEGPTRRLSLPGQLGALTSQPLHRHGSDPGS
Sequence of Tyrosine-protein kinase ABL1 (Homo sapiens) (P00519 whole entry): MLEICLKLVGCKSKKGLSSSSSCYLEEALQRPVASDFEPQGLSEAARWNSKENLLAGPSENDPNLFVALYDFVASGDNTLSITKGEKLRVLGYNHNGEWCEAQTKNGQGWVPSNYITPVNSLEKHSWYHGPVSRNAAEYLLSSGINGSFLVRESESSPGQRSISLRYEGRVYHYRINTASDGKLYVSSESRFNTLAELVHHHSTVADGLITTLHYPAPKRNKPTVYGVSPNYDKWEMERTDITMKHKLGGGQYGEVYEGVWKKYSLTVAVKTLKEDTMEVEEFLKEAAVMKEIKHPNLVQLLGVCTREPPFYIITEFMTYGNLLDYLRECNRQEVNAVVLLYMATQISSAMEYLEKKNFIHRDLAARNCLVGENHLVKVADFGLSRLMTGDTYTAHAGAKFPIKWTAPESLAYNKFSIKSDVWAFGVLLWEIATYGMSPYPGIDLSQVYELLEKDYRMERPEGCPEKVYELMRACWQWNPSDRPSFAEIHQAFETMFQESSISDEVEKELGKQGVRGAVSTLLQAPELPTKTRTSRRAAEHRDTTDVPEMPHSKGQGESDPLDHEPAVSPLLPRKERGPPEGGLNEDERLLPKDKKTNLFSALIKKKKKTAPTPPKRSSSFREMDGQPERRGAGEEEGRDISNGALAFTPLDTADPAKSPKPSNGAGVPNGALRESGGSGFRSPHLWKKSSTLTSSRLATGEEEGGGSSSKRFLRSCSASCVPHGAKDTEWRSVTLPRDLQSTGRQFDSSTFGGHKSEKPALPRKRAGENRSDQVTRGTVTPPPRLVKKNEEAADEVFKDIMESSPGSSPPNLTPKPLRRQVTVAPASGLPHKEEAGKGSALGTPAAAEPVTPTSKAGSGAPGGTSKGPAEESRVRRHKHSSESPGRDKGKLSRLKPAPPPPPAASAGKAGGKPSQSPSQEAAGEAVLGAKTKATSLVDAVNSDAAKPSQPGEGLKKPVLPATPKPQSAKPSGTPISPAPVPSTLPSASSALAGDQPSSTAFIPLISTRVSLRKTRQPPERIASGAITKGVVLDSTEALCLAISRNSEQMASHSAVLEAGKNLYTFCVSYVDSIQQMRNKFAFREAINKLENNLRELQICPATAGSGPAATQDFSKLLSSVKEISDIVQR
Sequence of Vascular endothelial growth factor receptor 2 (Homo sapiens) (P35968 whole entry): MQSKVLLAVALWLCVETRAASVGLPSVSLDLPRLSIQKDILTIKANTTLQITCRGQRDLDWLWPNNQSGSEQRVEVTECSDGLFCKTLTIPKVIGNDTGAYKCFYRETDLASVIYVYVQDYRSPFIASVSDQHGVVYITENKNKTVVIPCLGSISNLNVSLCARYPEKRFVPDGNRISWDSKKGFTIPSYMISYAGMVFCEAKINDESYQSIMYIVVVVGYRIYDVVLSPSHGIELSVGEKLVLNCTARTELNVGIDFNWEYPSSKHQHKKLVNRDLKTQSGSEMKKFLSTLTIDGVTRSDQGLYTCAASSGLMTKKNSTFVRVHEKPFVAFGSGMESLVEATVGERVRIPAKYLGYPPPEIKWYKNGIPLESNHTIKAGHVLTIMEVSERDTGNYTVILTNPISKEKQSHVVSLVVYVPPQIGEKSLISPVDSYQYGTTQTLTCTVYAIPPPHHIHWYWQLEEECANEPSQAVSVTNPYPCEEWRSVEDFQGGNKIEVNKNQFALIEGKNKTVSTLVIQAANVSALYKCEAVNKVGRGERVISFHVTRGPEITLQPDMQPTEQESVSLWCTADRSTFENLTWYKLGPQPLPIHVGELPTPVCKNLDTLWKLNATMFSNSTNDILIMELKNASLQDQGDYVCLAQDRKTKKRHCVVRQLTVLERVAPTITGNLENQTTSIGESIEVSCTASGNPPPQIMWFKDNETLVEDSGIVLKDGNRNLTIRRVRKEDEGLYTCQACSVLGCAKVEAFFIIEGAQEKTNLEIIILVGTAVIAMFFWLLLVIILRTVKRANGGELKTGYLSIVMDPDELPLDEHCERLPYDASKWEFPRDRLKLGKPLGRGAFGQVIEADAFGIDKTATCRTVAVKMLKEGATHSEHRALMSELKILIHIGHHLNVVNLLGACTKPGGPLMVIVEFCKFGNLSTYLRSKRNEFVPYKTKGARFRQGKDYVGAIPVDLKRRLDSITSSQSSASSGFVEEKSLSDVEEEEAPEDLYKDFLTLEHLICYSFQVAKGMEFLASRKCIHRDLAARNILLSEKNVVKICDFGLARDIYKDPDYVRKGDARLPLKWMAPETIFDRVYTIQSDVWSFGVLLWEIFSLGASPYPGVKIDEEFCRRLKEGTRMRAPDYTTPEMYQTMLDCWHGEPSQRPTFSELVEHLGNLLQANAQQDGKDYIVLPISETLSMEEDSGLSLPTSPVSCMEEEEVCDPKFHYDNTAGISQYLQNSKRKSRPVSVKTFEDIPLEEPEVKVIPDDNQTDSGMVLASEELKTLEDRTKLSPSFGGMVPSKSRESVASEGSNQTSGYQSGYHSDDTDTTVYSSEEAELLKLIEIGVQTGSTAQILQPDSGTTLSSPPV
Sequence of RAC-alpha serine/threonine-protein kinase (Homo sapiens) (P31749 whole entry): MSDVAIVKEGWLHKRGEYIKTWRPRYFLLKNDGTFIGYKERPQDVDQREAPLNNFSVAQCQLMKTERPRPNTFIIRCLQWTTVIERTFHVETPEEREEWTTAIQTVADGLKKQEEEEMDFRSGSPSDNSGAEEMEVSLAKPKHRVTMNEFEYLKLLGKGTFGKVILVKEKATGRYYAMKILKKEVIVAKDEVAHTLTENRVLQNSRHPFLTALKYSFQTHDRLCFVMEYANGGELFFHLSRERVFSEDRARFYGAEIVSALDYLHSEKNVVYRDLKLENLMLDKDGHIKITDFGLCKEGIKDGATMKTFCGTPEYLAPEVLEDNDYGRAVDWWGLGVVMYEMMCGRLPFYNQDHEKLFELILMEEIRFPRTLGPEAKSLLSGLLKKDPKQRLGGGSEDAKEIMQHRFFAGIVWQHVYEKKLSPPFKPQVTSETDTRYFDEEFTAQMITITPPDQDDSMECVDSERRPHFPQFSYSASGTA

The term pIC50 denotes the IC50 on a negative log10 scale, so that one unit is a factor of ten. As for `Cc1cccn(-c2ccc(-c3ccc4c(C(=O)NCc5ccncc5)n[nH]c4c3)c(Cl)c2)c1=O`, the Activity in experiment [1] turned out to be 94.2%; in experiment [3], 91.9%; in [4], 98.8%; in experiment [5], 28%; in [6], 64%; in experiment [7], 72.8%. Besides, the Activity in [8] is 98.8%; in experiment [9], 106%; in experiment [10] it was 115%; in [11] it was 99.1%; in experiment [13], 112%; in [14], 84.4%. Further, the Activity is 116% in experiment [15]; less than 40% in experiment [16]; 92.4% in experiment [18]; 89.6% in experiment [19]; 84.4% in [20]; 88.7% in experiment [21]. The inhibition of growth at 1 µM in experiment [2] was determined as 6.31%; in [12], 8.73%. In [17], the pIC50 is 4.80.
